Assay results from PubChem BioAssay.
Calls of active or inactive are those of the source.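 The calls were made as follows, unless noted: active = visually confirmed hit in the image check and inhibition above 20%; inconclusive = visually confirmed hit but inhibition not above 20%; inactive = no visual hit in the image check.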

Assays:
[1] = inhibitors of TNFa-induced NFkB p65 translocation, primary screen, imaging, HUVEC, MLSMR starter and 10KST1 sets (AID 438;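 active = inhibition above 20% together with a positive visual image hit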;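 also: compound added about 3h40 before a 20 min TNFalpha stimulation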;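 as to inhibition: signal is the nuclear over cytoplasmic p65 intensity ratio per well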); conditions: HUVEC TNFa-induced p65 nuclear translocation; cell count: measured here: nuclei count (cytotoxicity indicator), at 2.08 µM; inhibition: at 2 µM, stronger effect = higher value, 0% TNFa-plus-vehicle, 100% no-TNFa wells
[2] = reduction of polyQ htt aggregates in cells – imaging, exon1htt(103Q)mCFP cells, high-content imaging, primary screen (AID 483;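 active = visual image review flags a hit and inhibition of aggregation exceeds 20%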;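 also: compound exposure lasted 3 days before fixation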;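 as to nuclei count: percent of the per-plate median nuclei count of sample wells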); conditions: exon1htt(103Q)mCFP cell line, aggregate imaging, at 2 µM; inhibition of aggregation: stronger effect = higher value; nuclei count: measured here: cell count, toxicity
[3] = endothelial E-selectin expression blockers – imaging, HUVEC, immunofluorescence, MLSMR starter and 10KST1 sets, primary screen (AID 487); conditions: HUVEC TNFalpha-induced E-selectin immunofluorescence imaging, at 2 µM; inhibition: stronger effect = higher value; nuclei count: measured here: cell number, toxicity;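 as to inhibition: signal is fraction of cell area covered by stained E-selectin grains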;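 as to nuclei count: 100% = median nuclei count of all wells on the same plate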
[4] = target: Voltage-gated potassium channel subunit beta-2 (Rattus norvegicus) (UniProt P62483); assay: inhibitors of rat Kvbeta2 reductase activity – biochemical, NADPH fluorescence, primary screen (AID 622;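 active = fluorescence slope higher than the sample average by over 3 SD, cut at about -0.22 in these data, passing the limit was not always enough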;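 also: slope of raw intensity against log time taken from 70 to 1610 s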); conditions: recombinant KvBeta, 4-cyanobenzaldehyde reduction, at 10 µM, stronger effect = higher value
[5] = target: Voltage-gated potassium channel subunit beta-2 (Rattus norvegicus) (UniProt P62483); assay: enhancers of rat Kvbeta2 NADPH turnover – biochemical, NADPH fluorescence, primary screen (AID 623;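 active = NADPH fluorescence slope more negative than the mean of all samples by about 3 SD, 99.7% confidence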;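 also: fluorescence intensity change per second fitted from 20 to 320 s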); conditions: Recombinant KvBeta, NADPH fluorescence decrease slope, 10 min; at 10 µM; stronger effect = lower value
[6] = target: Muscarinic acetylcholine receptor M4 (Homo sapiens) (UniProt P08173); assay: M4-linked GIRK flux change, two-sided – cell-based, HEK293 M4/GIRK, thallium flux, BTC-AM, M4 allosteric agonist project, primary screen (AID 625;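 active = fluorescence slope after compound addition differing from the mean of all tested samples at 99.7% confidence, mostly higher but some lower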;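 also: thallium influx through GIRK channels coupled to M4 in HEK293 cells with BTC-AM dye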); conditions: at 10 µM, actives lie on both sides
Summary of the method: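 System: HEK293 cells with M4 receptor and GIRK channels | Incubation: Cells overnight at 37 °C, BTC-AM loading 1 h, reads 2 min total | Technique: Kinetic BTC-AM fluorescence sampled at 1 Hz, 10 s pre-addition baseline | Measure: Post-addition slope, 15–24 s, of baseline-normalized fluorescence | Control set: Carbachol positive, DMSO negative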

[7] = blockers of RIG-like receptor reporter activation – cell-based, Sendai virus stimulus, luciferase, 10K MLSCN set, TLR/RLR signaling modifier project, primary screen (AID 602276;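 active = inhibition at or above 50% at 10 µM; inactive = inhibition below 50%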;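 also: firefly luciferase from ISG56 promoter only with Renilla not read in this screen; 0% = Sendai virus plus DMSO and 100% = medium plus DMSO without virus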); conditions: HEK293 RL24 IRF3 luciferase reporter, at 10 µM, stronger effect = higher value
[8] = TLR3 IRF3 reporter activation blockers – cell-based, poly I:C stimulus, luciferase, 10K MLSCN set, primary screen (AID 602277;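 active = inhibition of the reporter signal at or above 50%; inactive = inhibition below 50%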); conditions: HEK293-TLR3 RL24 IRF3 luciferase reporter, at 10 µM, stronger effect = higher value

Sequence of Voltage-gated potassium channel subunit beta-2 (Rattus norvegicus) (P62483 whole entry, looked up): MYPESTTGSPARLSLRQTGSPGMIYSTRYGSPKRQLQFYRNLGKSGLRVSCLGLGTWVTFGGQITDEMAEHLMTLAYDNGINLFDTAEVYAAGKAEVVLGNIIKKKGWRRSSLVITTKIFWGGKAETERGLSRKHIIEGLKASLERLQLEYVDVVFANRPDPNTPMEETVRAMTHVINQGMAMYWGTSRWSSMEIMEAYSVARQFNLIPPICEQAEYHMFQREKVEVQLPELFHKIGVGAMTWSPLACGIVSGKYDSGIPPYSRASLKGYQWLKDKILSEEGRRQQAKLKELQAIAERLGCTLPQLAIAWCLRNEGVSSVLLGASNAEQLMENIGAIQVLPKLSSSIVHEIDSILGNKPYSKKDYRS
Sequence of Muscarinic acetylcholine receptor M4 (Homo sapiens) (P08173 whole entry, looked up): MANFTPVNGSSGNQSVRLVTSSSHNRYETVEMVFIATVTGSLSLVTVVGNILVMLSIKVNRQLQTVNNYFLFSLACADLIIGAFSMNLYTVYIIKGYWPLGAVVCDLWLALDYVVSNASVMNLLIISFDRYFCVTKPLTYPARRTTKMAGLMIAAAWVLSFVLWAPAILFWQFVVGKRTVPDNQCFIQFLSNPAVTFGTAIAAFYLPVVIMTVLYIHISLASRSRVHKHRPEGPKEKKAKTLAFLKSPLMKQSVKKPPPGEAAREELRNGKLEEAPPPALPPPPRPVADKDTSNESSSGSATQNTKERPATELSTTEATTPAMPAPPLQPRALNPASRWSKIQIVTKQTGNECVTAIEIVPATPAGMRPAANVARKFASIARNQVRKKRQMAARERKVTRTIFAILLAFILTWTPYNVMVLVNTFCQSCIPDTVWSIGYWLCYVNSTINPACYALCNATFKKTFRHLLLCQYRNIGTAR

Row | Compound | cell count [1] | inhibition [1] | inhibition of aggregation [2] | nuclei count [2] [%] | inhibition [3] | nuclei count [3] [%] | fluorescence slope [4] | NADPH fluorescence slope [5] | fluorescence slope [6] | inhibition [7] | inhibition [8]
1 | O=C(CC1CCCCC1)NCc1ccccn1 | 595 | 4.1% (inactive) | 11.3% (inactive) | 94.6 | -42.2% (inactive) | 116 | -0.462 (inactive) | -5.1e-05 (inactive) | 0.00493 (inactive) | 11.5% (inactive) | 12.6% (inactive)
2 | COc1ccccc1NC(=O)N1CCCC1C(=O)NC1CCCCC1 (centres undefined) | 582 | 0.4% (inactive) | 9% (inactive) | 92.5 | -19.7% (inactive) | 121 | -0.227 (inactive) | -2.2e-05 (inactive) | 0.00721 (inactive) | 15.6% (inactive) | 11.1% (inactive)
3 | CCCCC(CC)C(=O)Nc1ccc(Cl)cn1 (centres undefined) | 461 | 8.5% (inactive) | 4.5% (inactive) | 102 | -29.4% (inactive) | 117 | -0.377 (inactive) | -7.8e-05 (inactive) | 0.00769 (inactive) | 13.3% (inactive) | 17.2% (inactive)
4 | Cc1ccc(C)c(Cn2c(=O)n(CCC(=O)NCc3ccco3)c(=O)c3sccc32)c1 | 506 | -4.5% (inactive) | 3.9% (inactive) | 95.3 | 17.2% (inactive) | 93.3 | -0.572 (inactive) | -5.2e-06 (inactive) | 0.00734 (inactive) | 19.5% (inactive) | 16.1% (inactive)
5 | COc1ccc2oc(C)c(C(=O)Cn3ccnc3)c2c1 | 488 | -7.3% (inactive) | 22.7% (inactive) | 54.3 | -16% (inactive) | 108 | -0.578 (inactive) | -1.5e-05 (inactive) | 0.00618 (inactive) | -26.4% (inactive) | -28.5% (inactive)
6 | CCOC(=O)C1=C(c2ccccc2)Nc2nc(C)nn2C1c1cccc(OC)c1OC (centres undefined) | 613 | 1.7% (inactive) | -13.2% (inactive) | 111 | -152% (inactive) | 149 | -0.508 (inactive) | -0.000215 (inactive) | 0.00365 (inactive) | 5.33% (inactive) | 15.1% (inactive)
7 | N#CC1=C(N)Oc2n[nH]c(-c3ccncc3)c2C1c1ccsc1 (centres undefined) | 387 | -1.5% (inactive) | -10.3% (inactive) | 109 | 35.9% (inactive) | 98.6 | -0.546 (inactive) | 1.9e-05 (inactive) | 0.00579 (inactive) | -2.51% (inactive) | -6.52% (inactive)
8 | CCN(CC)c1ccc2c(c1)C(=O)N(C)C2=O | 580 | -1.9% (inactive) | -5.6% (inactive) | 92.2 | -49% (inactive) | 104 | -0.417 (inactive) | -6.9e-05 (inactive) | 0.00562 (inactive) | -6.87% (inactive) | -37.5% (inactive)
9 | COc1ccc(Cc2nnc3n2N=C(c2cc4ccccc4o2)CS3)cc1OC | 378 | -16.3% (inactive) | 40.2% (active) | 43.3 | 38.3% (inactive) | 51.6 | -0.346 (inactive) | -7.6e-05 (inactive) | 0.00468 (inactive) | 11.3% (inactive) | 26% (inactive)
10 | CCSc1nnc(NC(=O)c2ccc(C)o2)s1 | 603 | -10.7% (inactive) | 21.1% (inactive) | 96.3 | 11.4% (inactive) | 96.3 | -0.531 (inactive) | -4e-05 (inactive) | 0.00557 (inactive) | -41.5% (inactive) | -89% (inactive)
11 | O=C(OCC(=O)c1c[nH]c2ccccc12)C1=COCCO1 | 579 | -6.9% (inactive) | -9.2% (inactive) | 100 | -1% (inactive) | 69.3 | -0.271 (inactive) | -5.8e-05 (inactive) | 0.00653 (inactive) | -19.9% (inactive) | -100% (inactive)
12 | CCCSC1=C(C#N)C(c2ccccc2OCC)CC(=O)N1 (centres undefined) | 443 | 0.5% (inactive) | 0.2% (inactive) | 111 | 9.8% (inactive) | 95 | -0.454 (inactive) | -2.4e-05 (inactive) | 0.00486 (inactive) | 17.2% (inactive) | 17.7% (inactive)
13 | COCCNC(=O)Cn1nc(C(F)(F)F)c(Br)c1C | 376 | 1.1% (inactive) | 19.5% (inactive) | 65.4 | 0.5% (inactive) | 92 | -0.548 (inactive) | -4.9e-05 (inactive) | 0.00551 (inactive) | 3.89% (inactive) | 20.6% (inactive)
14 | Cc1ccc(NCc2nnc(SCC(=O)NCc3ccco3)n2CC2CCCO2)cc1Cl (centres undefined) | 331 | -11.8% (inactive) | 13.3% (inactive) | 80.1 | 4.6% (inactive) | 106 | -0.505 (inactive) | 2.3e-05 (inactive) | 0.00472 (inactive) | -1.38% (inactive) | -3.61% (inactive)
